Measured values reported in ChEMBL document CHEMBL2029317, “(Z)-2-(2-bromophenyl)-3-{[4-(1-methyl-piperazine)amino]phenyl}acrylonitrile (DG172): an orally bioavailable PPARβ/δ-selective ligand with inverse agonistic properties” (J Med Chem, 2012).
The source made the active and inactive calls. The calls are words filed in the database; no cut-off is given here.

Experiments:
[1] = target: T1, Peroxisome proliferator-activated receptor delta (Mus musculus) (UniProt P35396); experiment: Inverse agonist activity at GST-tagged recombinant mouse PPARbeta/delta assessed as increase in corepressor peptide SMRT-ID2 interaction after 60 mins by TR-FRET assay; assay type: functional
T1 sequence (whole entry): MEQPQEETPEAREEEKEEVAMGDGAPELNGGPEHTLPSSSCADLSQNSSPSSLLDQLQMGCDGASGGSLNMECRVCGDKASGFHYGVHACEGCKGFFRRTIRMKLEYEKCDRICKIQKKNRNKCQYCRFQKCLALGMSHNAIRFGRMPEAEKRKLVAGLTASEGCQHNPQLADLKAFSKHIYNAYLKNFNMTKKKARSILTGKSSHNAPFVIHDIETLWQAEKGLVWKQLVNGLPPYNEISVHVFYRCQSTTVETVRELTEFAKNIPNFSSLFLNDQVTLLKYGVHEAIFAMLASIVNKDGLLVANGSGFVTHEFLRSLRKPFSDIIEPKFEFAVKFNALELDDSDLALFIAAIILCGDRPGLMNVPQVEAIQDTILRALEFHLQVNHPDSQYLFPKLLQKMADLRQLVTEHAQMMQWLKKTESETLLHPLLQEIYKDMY
In short: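 LanthaScreen TR-FRET coregulator assay: recombinant GST-PPARβ/δ LBD, labelled by a terbium-coupled anti-GST antibody, was incubated with fluorescein-labelled SMRT-ID2 corepressor peptide and compound. Signal is the 520/495 nm emission ratio, as triplicate averages ± SD, with t test against untreated sample.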

[2] = target: T2, Peroxisome proliferator-activated receptor gamma (Mus musculus) (UniProt P37238); experiment: Antagonist activity at PPARgamma in mouse NIH3T3 cells coexpressing LexA assessed as decrease in GW1929-induced transcriptional activation at 1 uM after 48 hrs by luciferase reporter gene assay relative to control; assay type: functional, cell-based
T2 sequence (whole entry): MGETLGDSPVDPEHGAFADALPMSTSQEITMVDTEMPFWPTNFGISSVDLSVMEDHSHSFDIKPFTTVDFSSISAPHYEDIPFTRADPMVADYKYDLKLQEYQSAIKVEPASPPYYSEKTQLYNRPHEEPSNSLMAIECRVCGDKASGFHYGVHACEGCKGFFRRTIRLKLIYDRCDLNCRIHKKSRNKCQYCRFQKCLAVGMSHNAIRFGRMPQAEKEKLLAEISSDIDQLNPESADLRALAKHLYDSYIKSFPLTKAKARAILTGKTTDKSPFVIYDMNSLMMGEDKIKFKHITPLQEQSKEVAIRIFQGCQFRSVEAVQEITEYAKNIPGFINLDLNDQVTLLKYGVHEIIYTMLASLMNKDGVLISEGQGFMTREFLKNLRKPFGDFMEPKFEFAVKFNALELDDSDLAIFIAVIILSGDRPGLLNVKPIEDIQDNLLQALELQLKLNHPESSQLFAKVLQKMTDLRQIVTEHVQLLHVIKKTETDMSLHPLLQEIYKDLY
In short: (§1)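 NIH3T3 cells were transfected with LexA-PPARα, -PPARβ/δ or -PPARγ fusion plasmids plus the 7L-TATAi luciferase reporter. From 4 h post-transfection, cells received inhibitory ligand (1 μM) for 48 h. Agonists followed: GW7647 300 nM (PPARα), L165,041 1 μM (PPARβ/δ) or GW1929 300 nM (PPARγ), or agonist solvent. Induction is luciferase activity with agonist relative to solvent; triplicates with t test.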

[3] = Volume of distribution at steady state in CD1 mouse at 1 mg/kg, iv; assay type: ADME, organism-based; design: dose 1 mg/kg, route intravenous; details: in vivo, read-out: Vdss
In short: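 Male CD-1 mice dosed iv by tail vein (1 mg/kg) or po by gastric gavage (5 mg/kg). Vehicle was DMSO/Solutol HS 15/PBS pH 7.4 (5/5/90, v/v/v). Blood was taken at eight time points from 10 min to 12 h, by parallel sampling of three mice per point. Plasma was acetonitrile-precipitated and analysed by HPLC-MS/MS, and basic PK parameters were derived.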

[4] = target: T3, Peroxisome proliferator-activated receptor alpha (Homo sapiens) (UniProt Q07869); experiment: Displacement of fluormone Pan-PPAR Green from PPARalpha at 100 to 1000 nM after 60 mins by TR-FRET assay
T3 sequence (whole entry): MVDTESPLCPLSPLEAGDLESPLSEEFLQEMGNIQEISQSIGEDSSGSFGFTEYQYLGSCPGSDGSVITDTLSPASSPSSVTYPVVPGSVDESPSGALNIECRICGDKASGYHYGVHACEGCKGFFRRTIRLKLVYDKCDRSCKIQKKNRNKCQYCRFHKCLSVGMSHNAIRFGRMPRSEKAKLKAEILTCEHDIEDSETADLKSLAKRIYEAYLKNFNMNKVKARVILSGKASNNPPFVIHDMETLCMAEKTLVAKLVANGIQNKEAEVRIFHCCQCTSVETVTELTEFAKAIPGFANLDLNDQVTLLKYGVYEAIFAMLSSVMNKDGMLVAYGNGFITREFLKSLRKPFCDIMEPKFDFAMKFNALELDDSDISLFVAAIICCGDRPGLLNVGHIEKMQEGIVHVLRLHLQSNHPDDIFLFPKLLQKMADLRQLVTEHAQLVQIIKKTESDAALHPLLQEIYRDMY

[5] = target: T1, Peroxisome proliferator-activated receptor delta (Mus musculus); experiment: Displacement of fluormone Pan-PPAR Green from mouse recombinant GST-tagged PPARbeta/delta LBD at 1 uM after 60 mins by TR-FRET assay
In short: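 Competitive binding by LanthaScreen TR-FRET: recombinant GST-PPARβ/δ LBD, detected through a terbium-labelled anti-GST antibody, was incubated with Fluormone Pan-PPAR Green. Compound was tested at 1 μM. Read-out is the 520 nm/495 nm emission ratio after terbium excitation, as averages of triplicates ± SD.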

[6] = target: T4, Peroxisome proliferator-activated receptor alpha (Mus musculus) (UniProt P23204); experiment: Antagonist activity at PPARalpha in mouse NIH3T3 cells coexpressing LexA assessed as decrease in GW7647-induced transcriptional activation at 1 uM after 48 hrs by luciferase reporter gene assay relative to control; assay type: functional, cell-based; in short: as §1
T4 sequence (whole entry): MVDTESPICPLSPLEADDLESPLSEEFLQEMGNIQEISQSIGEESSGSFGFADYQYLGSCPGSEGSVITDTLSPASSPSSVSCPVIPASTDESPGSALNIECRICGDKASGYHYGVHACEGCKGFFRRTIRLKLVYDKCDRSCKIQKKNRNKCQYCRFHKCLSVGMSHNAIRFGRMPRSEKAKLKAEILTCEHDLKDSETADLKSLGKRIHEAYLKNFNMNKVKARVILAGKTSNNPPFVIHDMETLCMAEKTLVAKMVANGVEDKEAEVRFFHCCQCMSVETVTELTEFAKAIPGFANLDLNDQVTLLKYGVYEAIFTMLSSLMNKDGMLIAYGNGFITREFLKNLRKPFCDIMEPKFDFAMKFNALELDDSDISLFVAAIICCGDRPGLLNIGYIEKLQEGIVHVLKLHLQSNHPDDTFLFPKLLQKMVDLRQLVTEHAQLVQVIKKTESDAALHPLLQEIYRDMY

[7] = target: T5, Peroxisome proliferator-activated receptor delta (Mus musculus, UniProt P35396); experiment: Displacement of fluormone Pan-PPAR Green from mouse recombinant GST-tagged PPARbeta/delta LBD after 60 mins by TR-FRET assay
T5 sequence (P35396 whole entry): T1 sequence (whole entry)

Activity [1]	Activity [2]	Vd [3] [L/kg]	Activity [4]	Activity [5]	Activity [6]	IC50 [7] [nM]	SMILES
Active	inactive	12.5	inactive	Active	inactive	26.9	CN1CCN(c2ccc(/C=C(\C#N)c3ccccc3Br)cc2)CC1
Active	inactive	6.2	inactive	Active	inactive	180	CN(C)c1ccc(/C=C(\C#N)c2ccccc2Cl)cc1
